MT stabilize HCS: microtubule stabilization, imaging screen; HeLa tubulin immunostaining HCS, 24 h; share of cells brighter than vehicle mean+2SD; % tubulin-high responders, % at 10 µM; 0.83% of 200,000 active;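 active = plate Z-score above 3 for both tubulin-high and condensed-nucleus cell shares, with cell loss under 80%, at 10 µM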;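 also: anti alpha tubulin signal scored within the nucleus-defined area of each cell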
HSV augment: HSV replication enhancement; AID 1956; maximum fold increase; HSV replication augmentation in cells, fold increase; 0.005% of 220,000 active; in the data active = maximum fold increase above about 1.5; tested in PC3 cells
Lmaj promast: reduces viability of Leishmania major promastigotes; resazurin fluorescence viability; 9% of 200,000 active; inhibition, % at 10 µM; in the data active = inhibition above about 50%;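 also: promastigotes grown with compound for 44 hours at 28 °C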
Dynein transport: blocks dynein driven cargo transport along microtubules; AID 1381; 0.47% of 220,000 active; 3617.4 mouse cells, GR-EGFP nuclear translocation imaging; test concentration mostly 20 µM; stimulated with dexamethasone, 1 µM; stronger effect = lower value; z-score, hits read low;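 active = plate z-score of nuclear minus cytoplasmic receptor signal below a set negative limit, without overly bright fluorescence or cell loss, cut at about -3.5 in these data, passing the limit was not always enough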;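 also: z-score of nuclear minus cytoplasmic ring GR-EGFP intensity difference per well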
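medium = tetracycline-free induction medium containing charcoal-stripped FBS | also added = 1.0 µM final dexamethasone stimulus | schedule = 48 h induction, 1 h compound, 30 min dex at 37 °C | technique = fixed, Hoechst-stained cells imaged at 10x for EGFP | measure = GR-EGFP nuclear translocation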
b-catenin transl: alters nuclear translocation of beta-catenin in HeLa cells; immunofluorescence imaging; nuclear translocation activity, % at 5 µM; 0.3% of 190,000 active; AID 1665;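 active = nuclear translocation activity above 50% at 5 µM, with a well cell count of 50 or more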;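 also: per-cell ratio of nuclear to cytoplasmic median beta-catenin stain intensity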
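Assay system: human HeLa cells, native beta-catenin; doses: 5 µM primary, 0.02–20 µM confirmation; incubation: compound treatment 24 h, 37°C, 5% CO2; technique: fluorescence imaging of beta-catenin antibody stain plus DAPI; measure: % activation, nuclear-to-cytoplasmic median beta-catenin signal ratio per cell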
Hits are given with their value; 0 = inactive; ? = inconclusive; - = no result shown. This is a sample that favours compounds with a hit; in the whole collection about 8.9% have one here.

SMILES | MT stabilize HCS | HSV augment | Lmaj promast | Dynein transport | b-catenin transl
CC(C)(C)c1ccc(C(=O)NC(=S)Nc2sc3c(c2C#N)CCC3)cc1 | 0 | 0 | 0 | 0 | 0
CCOC(=O)C1CCN(c2ncnc3c2oc2ccc(Cl)cc23)CC1 | 0 | 0 | 0 | 0 | 0
N=c1c2c(-c3ccccc3)c(-c3ccccc3)oc2ncn1CCN1CCOCC1 | 0 | 0 | 0 | 0 | 0
CCC(=O)OCC(=O)Nc1cc(S(=O)(=O)N(C)C)ccc1Cl | 0 | 0 | 0 | 0 | 0
Cc1ccccc1NC(=O)CSc1nnc(-c2ccco2)c(-c2ccco2)n1 | 0 | 0 | 93 | 0 | 0
Oc1c(C(Nc2ccccn2)c2ccccn2)ccc2cccnc12 (stereo unspecified) | 0 | - | 100 | 0 | 0
CCOc1ccc(C2=C(C=C(C#N)C#N)C(c3ccccc3)c3ccccc3O2)cc1 (stereo unspecified) | 0 | 0 | 0 | 0 | 0
COc1ccc(-c2cc(-c3cc(OC)ccc3O)[nH]n2)cc1 | 0 | 0 | 91 | 0 | -
CNc1c(N)c(=O)oc2ccccc12 | 0 | 0 | 0 | 0 | 0
CSc1nnc(CCCCCNC(=O)OC(C)(C)C)o1 | - | 0 | - | 0 | 0
COc1ccc(/C=N/NC(=O)c2cccnc2)cc1CN1CCc2ccccc2C1 | - | 0 | - | 0 | 0
OCC1(CCOc2ccccc2)CCN(Cc2ccc3c(c2)OCCO3)CC1 | 0 | 0 | 91.8 | 0 | 0
O=c1/c(=C\c2cc([N+](=O)[O-])cc([N+](=O)[O-])c2O)sc2nc3ccccc3n12 | 0 | 0 | 0 | 0 | 0
Cc1cccc(N2CCN(C(=O)C3CCN(S(=O)(=O)c4cccc5cccnc45)CC3)CC2C)c1 (stereo unspecified) | 0 | - | 0 | 0 | 0
CCN(CC)c1ccc(/C=C(\C#N)c2ccccn2)cc1 | 22 | ? | 0 | 0 | -
CC1CCCCC1NC(=O)CSc1ccsc1[N+](=O)[O-] (stereo unspecified) | 0 | 0 | 0 | 0 | 0
NC(=O)C1=C[C@@H](c2ccc(C(F)(F)F)cc2)C[C@@H](OCc2ccc(CO)cc2)O1 | 0 | 0 | 0 | 0 | 0
Cc1nn2c(CN(C(=O)COc3ccccc3)c3ccccc3)nnc2c2ccccc12 | 0 | 0 | 81 | 0 | 0
CSc1cccc(NC(=S)N(CCCN2CCC(C)CC2)Cc2cccs2)c1 | 0 | 0 | 61 | 0 | 0
CCOC(=O)c1c2ccc(OCC(=O)N/N=C/c3ccc(C)cc3)cc2n2ccccc12 | 0 | - | 0 | 0 | 0
Cc1ccc(NC(=O)C2CC(=O)N(CCc3ccccc3)C2)c(C)c1 (stereo unspecified) | 0 | 0 | 0 | 0 | 0
COc1cccc(-c2cc(C(=O)Nc3c(C)nn(Cc4ccccc4)c3C)no2)c1 | 0 | 0 | 0 | 0 | -
Clc1ccccc1CN(Cc1ccccc1)C(c1cccs1)c1nnnn1C1CCCC1 (stereo unspecified) | 0 | 0 | 60 | 0 | 0
CCN(C(=O)c1cccc(Br)c1)c1ccccc1 | 0 | 0 | 0 | 0 | 0
Cc1cc(C)nc(-n2ncc3c2CC(c2ccccc2C)CC3=O)n1 (stereo unspecified) | 0 | 0 | 0 | 0 | 0
SMILES | MT stabilize HCS | HSV augment | Lmaj promast | Dynein transport | b-catenin transl
COc1ccc(NS(=O)(=O)c2ccc3nc(COc4cccc5ccccc45)[nH]c3c2)cc1 | 0 | 0 | 95 | 0 | 0
Cc1c(Cl)cccc1NC(=S)NCCCN(C)C | 0 | 0 | 82 | 0 | -
CN(C)c1ccc(/C=C/c2ccc3ccccc3n2)cc1 | - | ? | - | 0 | 0
c1ccc(-c2cn(-c3ccccc3)c3[n+]2CCCS3)cc1 | - | 0 | - | 0 | 0
Cc1cccc(C)c1NC(=O)CSc1nnc(-c2ccco2)c(-c2ccco2)n1 | 0 | 0 | 83 | 0 | 0
CCOC(=O)c1cnc2ccc(OCC)cc2c1N1CCN(c2ccccc2)CC1 | 0 | 0 | 0 | 0 | 0
CCN(CC)S(=O)(=O)c1cccc(-c2nnc(SCc3nnc(-c4cccs4)o3)n2N)c1 | 0 | 0 | 0 | 0 | 0
CCC1Cc2c(nc(N)c3c(N)nc(N4CCCCC4)c(C#N)c23)O1 (stereo unspecified) | 0 | 0 | 51 | 0 | 0
Cc1ccc(O)c(-c2cc(-c3cccc(F)c3)n[nH]2)c1 | 0 | 0 | 99 | 0 | 0
O=C(CCC(=O)c1cccs1)NCc1cccnc1 | 0 | 0 | 0 | 0 | 0
CCN(CC)S(=O)(=O)c1ccc(/C=C/C(=O)Nc2ccc(F)c(F)c2F)cc1 | 0 | 0 | 89 | 0 | -
Cc1nc(C)c(C)nc1C | - | - | - | - | 0
CC1CC(C)(C)NC(=S)N1CCCC(=O)Nc1ccc(F)cc1 (stereo unspecified) | 0 | 0 | 0 | 0 | 0
CCCC(=O)Nc1cccc(-c2cn3cccnc3n2)c1 | 0 | 0 | 90.5 | 0 | 0
CCOC(=O)c1ccc2c(c1)[nH]c(=S)n2CC | 0 | 0 | 0 | 0 | 0
COc1cc(/C=C/C(=O)OCC(=O)N2CCN(S(=O)(=O)c3ccc(C)cc3C)CC2)ccc1O | 0 | 0 | 97.8 | 0 | 0
Cc1cccc(-n2c(SCc3ccc(C#N)cc3)nnc2-c2c[nH]c3ccccc23)c1 | 0 | 0 | 98 | 0 | 0
COc1ccc(C(=O)Cn2c(C(=O)/C=C/c3ccccc3)nc3ccccc32)cc1 | 0 | 0 | 88.7 | 0 | 0
O=C(NCCCCC(NC(=O)C1CCCCC1)C(=O)O)c1ccccc1 (stereo unspecified) | 0 | 0 | 0 | 0 | 0
Cc1ccc(NC(=O)CN2C(=O)CNC2=O)cc1 | - | 0 | - | 0 | 0
O=C(Cc1ccc(S(=O)(=O)N2CCOCC2)s1)Nc1ccccc1N1CCOCC1 | 0 | 0 | 0 | 0 | 0
CS(=O)(=O)N(CC(O)CON=C1c2ccccc2-c2ccccc21)c1ccc(F)cc1 (stereo unspecified) | 0 | 0 | 0 | 0 | 0
CCCNC(=O)Nc1ccsc1C(=O)OC | 0 | 0 | 0 | 0 | 0
CCC(=O)c1ccc(CCCCCC(=O)O)s1 | 0 | - | 0 | 0 | 0
COc1cccc(-c2cc(C(=O)Nc3cc(OC)c(OC)c(OC)c3)no2)c1 | 49.5 | 0 | 51.0 | 0 | -
SMILES | MT stabilize HCS | HSV augment | Lmaj promast | Dynein transport | b-catenin transl
Cc1ccc(CN2C(=O)c3ccccc3NC23CCN(Cc2ccccc2)CC3)cc1 | 0 | 0 | 96 | 0 | 0
COc1ccc(NC(=O)c2ccc3ccccc3n2)cc1S(=O)(=O)Nc1ccccc1Cl | 0 | 0 | 98 | 0 | 0
COc1ccc(/C=C/C(=O)Nc2ccccc2C)cc1S(=O)(=O)N1CCOCC1 | - | 0 | - | 0 | 0
O=c1nc(N/N=C/c2ccccn2)cn[nH]1 | 0 | 0 | 98 | 0 | 0
CC(C)=CCN1CCN(Cc2cccn2-c2nccs2)CC1CCO (stereo unspecified) | 0 | 0 | 0 | 0 | 0
CCOC(=O)c1sc2c(c1C)c(=O)c(C(=O)OCC)cn2CC | 0 | 0 | 0 | 0 | 0
CSc1cccc(NC(=S)N2CCC(N(C)C3CCCCC3)CC2)c1 | 0 | - | 88.5 | 0 | 0
